Measurements: publication PMC7729281 (Biochemistry, 2020)
Where “and” joins values, the source holds several entries; their conditions need not be identical. Equal values may be shown once. Read-outs that look alike come from different tables or passages of the source.

Legend:
human platelets = experiment: Collagen-stimulated platelet aggregation; format: cell-based; conditions: 10 min incubation, collagen 0.25 μg/mL
Procedure, shortened: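 Washed human platelets were isolated by serial centrifugation and resuspended in Tyrode's buffer at 3 × 10^8/mL. They were preincubated with test compound (1–10 μM) for 10 min at 37 °C, then stimulated with 0.25 μg/mL collagen while stirring at 1100 rpm. Maximum aggregation was read as the light-transmittance change, mean ± SEM of 3–5 independent experiments. Comparison versus vehicle used one-way ANOVA with Dunnett's test.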

h12-LOX [1] = biological target: T1, h12-LOX (Homo sapiens, UniProt P18054); experiment: Allosteric modulation of 14S-HpDHA epoxidation by h12-LOX; format: biochemical; conditions: 1 μM 14S-HpDHA
T1 sequence (P18054 1-663): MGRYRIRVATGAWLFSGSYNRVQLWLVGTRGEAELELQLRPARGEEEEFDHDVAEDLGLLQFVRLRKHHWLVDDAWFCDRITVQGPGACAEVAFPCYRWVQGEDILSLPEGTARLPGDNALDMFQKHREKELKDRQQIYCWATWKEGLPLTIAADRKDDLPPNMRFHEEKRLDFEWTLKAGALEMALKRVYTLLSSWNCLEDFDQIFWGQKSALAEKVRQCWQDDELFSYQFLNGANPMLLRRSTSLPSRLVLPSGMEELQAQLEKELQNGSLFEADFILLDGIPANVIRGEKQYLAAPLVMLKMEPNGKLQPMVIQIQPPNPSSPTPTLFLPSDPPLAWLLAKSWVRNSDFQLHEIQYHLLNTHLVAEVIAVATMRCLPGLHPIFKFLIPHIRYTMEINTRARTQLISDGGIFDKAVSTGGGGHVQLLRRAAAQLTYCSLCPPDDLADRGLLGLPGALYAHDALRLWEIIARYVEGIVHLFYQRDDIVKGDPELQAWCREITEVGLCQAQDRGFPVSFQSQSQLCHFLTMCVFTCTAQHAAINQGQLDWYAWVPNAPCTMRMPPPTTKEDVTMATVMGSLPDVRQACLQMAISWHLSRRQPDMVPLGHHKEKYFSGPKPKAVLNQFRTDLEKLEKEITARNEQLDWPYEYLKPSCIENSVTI
Procedure, shortened: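 Recombinant human h15-LOX-1 (0.125 μM, 25 mM HEPES pH 7.5, 20 min) or h12-LOX (0.3 μM, pH 8.0, 1 h) reacted at room temperature with 1 μM 14S-HpDHA while oxylipin modulator was titrated (1–100 μM), or with 14S-HpDHA varied alone (1–50 μM). Products were reduced and analysed by LC-MS. Dehydration (epoxide) versus oxygenation product percentages were calculated, N = 3.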

h12-LOX [2] = biological target: T1, h12-LOX; experiment: Steady-state kinetics of h12-LOX
h15-LOX-1 [3] = biological target: T2, h15-LOX-1 (Homo sapiens, UniProt P16050); experiment: Steady-state kinetics of h15-LOX-1; conditions: for fold difference of kcat/KM: h15-LOX-1, kcat/KM of enzyme with DHA set to 1 (Table 5)
T2 sequence (P16050 1-662): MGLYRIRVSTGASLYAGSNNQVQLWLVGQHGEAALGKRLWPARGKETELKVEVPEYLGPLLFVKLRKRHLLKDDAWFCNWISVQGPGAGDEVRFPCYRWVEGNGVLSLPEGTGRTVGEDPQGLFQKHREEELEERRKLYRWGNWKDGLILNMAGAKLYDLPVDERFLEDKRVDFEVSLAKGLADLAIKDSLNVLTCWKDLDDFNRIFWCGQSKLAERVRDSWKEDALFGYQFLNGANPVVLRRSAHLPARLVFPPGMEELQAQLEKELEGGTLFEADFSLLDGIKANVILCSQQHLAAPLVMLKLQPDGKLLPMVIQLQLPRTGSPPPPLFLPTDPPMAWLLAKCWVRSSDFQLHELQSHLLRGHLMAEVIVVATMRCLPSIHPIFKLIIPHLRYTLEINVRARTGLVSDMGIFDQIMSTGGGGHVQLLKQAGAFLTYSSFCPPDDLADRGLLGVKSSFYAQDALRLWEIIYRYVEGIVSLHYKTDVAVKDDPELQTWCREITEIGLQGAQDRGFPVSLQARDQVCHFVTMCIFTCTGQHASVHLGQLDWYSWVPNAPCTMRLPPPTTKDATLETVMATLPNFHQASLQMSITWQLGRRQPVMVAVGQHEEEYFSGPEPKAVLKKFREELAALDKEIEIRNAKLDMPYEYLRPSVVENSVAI

h15-LOX-1 [4] = biological target: T2, h15-LOX-1; experiment: Product analysis of h15-LOX-1 reactions; format: biochemical
Procedure, shortened: (§1)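 h15-LOX-1 (0.125 μM, pH 7.5) or h12-LOX (0.300 μM, pH 8.0) was reacted in 25 mM HEPES at room temperature under ambient O2. Substrates were 10 μM DHA for 1 min (monitored at 234 nm) or 1 μM 14S-HpDHA for 20 min (h15-LOX-1) or 1 h (h12-LOX) (monitored at 270 nm). Reactions were quenched with acetic acid, spiked with d5-maresin-1, extracted into DCM and background-subtracted against a no-enzyme control. Split samples were run with or without trimethyl phosphite reduction. Products were identified by C18 LC-MS/MS (qTOF), N = 3.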

h15-LOX-1 [5] = biological target: T2, h15-LOX-1; conditions: h15-LOX-1 with AA, obtained previously ref 22; cited from earlier work
M2-polarized macrophages = M2-polarized macrophages challenged by inhibitor ref 44; cited from earlier work
h12-LOX [6] = biological target: T1, h12-LOX; experiment: Product analysis of h12-LOX reactions; format: biochemical
Procedure, shortened: as §1

[7] = substrate: CC/C=C\C/C=C\C/C=C\C/C=C\C/C=C\C/C=C\CCC(=O)O; experiment: purified protein, by the assay type
[8] = substrate: CCCCC/C=C\C/C=C\C/C=C\C/C=C\CCCC(=O)O; experiment: purified protein, by the assay type; conditions: other: h12-LOX + substrate, 25 mM HEPES pH 8.0, RT
[9] = h12-LOX + substrate, 25 mM HEPES pH 8.0, RT
[10] = h15-LOX-1 + substrate, 25 mM HEPES pH 7.5, RT
[11] = other: h12-LOX + substrate, 25 mM HEPES pH 8.0, RT
[12] = other: h15-LOX-1 + substrate, 25 mM HEPES pH 7.5, RT

## CC/C=C\C/C=C\C[C@H](O)/C=C/C=C\C=C\[C@@H](O)C/C=C\CCC(=O)O [7S,14S-EZE-diHDHA, 7S,14S-dihydroxy-4Z,8E,10Z,12E,16Z,19Z-docosahexaenoic acid]
Human platelets
  concentration required to completely inhibit platelet aggregation: 5 to 10 µM

## CCCCC/C=C\C[C@H](O)/C=C/C=C\C/C=C\CCCC(=O)O [12S-HETE, 12S-hydroxy-5Z,8Z,10E,14Z-eicosatetraenoic acid, reference compound]
h12-LOX [1]; titration of modulator
  allosteric effect on epoxidation: no allosteric effect

## CCCCC/C=C\C[C@H](O)/C=C/C=C\CCCCCCC(=O)O [12S-HETrE, 12S-hydroxy-8Z,10E,14Z-eicosatrienoic acid, reference compound]
Human platelets
  concentration required to completely inhibit platelet aggregation: 5 to 10 µM

## CC/C=C\C/C=C\C[C@H](O)/C=C/C=C\C/C=C\C/C=C\CCC(=O)O [14S-HDHA, 14S-hydroxy-4Z,7Z,10Z,12E,16Z,19Z-docosahexaenoic acid]
h12-LOX [2]; [9]
  Km: 210 ± 70 µM
  kcat: 0.17 ± 0.03 s⁻¹
h15-LOX-1 [3]; [10]
  Km: 18 ± 4 µM
  kcat: 0.57 ± 0.01 s⁻¹
h15-LOX-1 [3]
  fold difference of kcat/KM: −13

## CC/C=C\C/C=C\C[C@H](O)/C=C/C=C\C/C=C\CCCCCC(=O)O [14S-HDPAω-3, 14S-hydroxy-7Z,10Z,12E,16Z,19Z-docosapentaenoic acid]
h12-LOX [1]; titration with modulator, 72.0% at start
  epoxidation product at end of titration: 5.0%

## CCCCC/C=C\C/C=C\C/C=C\C/C=C\CCCC(=O)O [AA, arachidonic acid]
h15-LOX-1 [4]; h15-LOX-1 + AA
  product profile: ω-9 oxylipin 12S-HETE / 12S-HpETE: 10%
h15-LOX-1 [5]
  Km: 2.7 ± 0.3 µM
  kcat: 5.3 ± 0.4 s⁻¹

## O=C(Nc1ccc(F)cc1Cl)c1n[nH]c(Cl)c1Cl [BLX-3887]
M2-polarized macrophages
  decrease of 14S-HDHA production: 45%
  decrease of maresin production: 70%

## CC/C=C\C/C=C\C/C=C\C/C=C\C/C=C\C/C=C\CCC(=O)O [DHA, docosahexaenoic acid]
h15-LOX-1 [4]; h15-LOX-1 + 10 μM DHA, 1 min
  product profile: 11S-HpDHA (ω-12): 12% and 12 ± 1%
  product profile: 14S-HpDHA (ω-9): 40 ± 1%
  product profile: 17S-HpDHA (ω-6): 46% and 46 ± 1%
h12-LOX [6]; h12-LOX + 10 μM DHA, 1 min
  product profile: 11S-HpDHA (ω-12): 19% and 19 ± 3%
  product profile: 14S-HpDHA (ω-9): 81% and 81 ± 3%
  product profile: 17S-HpDHA (ω-6): <1.0%
h12-LOX [6]; substrate DHA
  14S-HpDHA product selectivity of h12-LOX greater than that of h15-LOX-1: 2 fold
h12-LOX [2]; h12-LOX + DHA, B.F. = kcat/KM * % product
  14S-HpDHA biosynthetic flux: 11
h12-LOX [2]; h12-LOX, kcat/KM of enzyme with DHA set to 1 (Table 5)
  fold difference of kcat/KM: 1.0
h12-LOX [2]; substrate DHA
  kcat/KM of h12-LOX greater than that of h15-LOX-1: 39 fold
h15-LOX-1 [3]; h15-LOX-1 + DHA
  fold difference of 14S-HpDHA biosynthetic flux: 1.0
h15-LOX-1 [3]; h15-LOX-1 + DHA, B.F. = kcat/KM * % product
  14S-HpDHA biosynthetic flux: 0.14
h15-LOX-1 [3]
  fold difference of kcat/KM: 1.0

## CC/C=C\C/C=C\C[C@H](O)\C=C/C=C/C=C/[C@H](O)C/C=C\CCC(=O)O [MaR-1, 7R,14S-dihydroxy-4Z,8E,10E,12Z,16Z,19Z-docosahexaenoic acid, reference compound]
Human platelets
  concentration required to completely inhibit platelet aggregation: 5 to 10 µM

B1: h12-LOX (Homo sapiens) (protein)
chain: T1 sequence (P18054 1-663)
[7]; [11]
  Km: 0.90 ± 0.06 µM
  kcat: 13 ± 0.2 s⁻¹
  kcat/Km: 1.4e+07 ± 800000 M⁻¹ s⁻¹
[8]
  Km: 0.95 ± 0.1 µM
  kcat: 18 ± 0.8 s⁻¹
  kcat/Km: 1.9e+07 ± 2e+06 M⁻¹ s⁻¹

B2: h15-LOX-1 (Homo sapiens) (protein)
chain: T2 sequence (P16050 1-662)
[7]; [12]
  Km: 6.7 ± 3 µM
  kcat: 2.4 ± 0.6 s⁻¹
  kcat/Km: 360000 ± 100000 M⁻¹ s⁻¹
